From ChEMBL document CHEMBL3244114, “Synthesis of 11 beta,13 beta- and 13 beta,16 beta-propano steroids: probes of hormonal activity” (J Med Chem, 1979)
Active and inactive are the calls of the source. No cut-off for these calls is given here.

Tests used:
Oryctolagus cuniculus [1] = test: Antiprogestational activity in estradiol benzoate-primed rabbit at 10 to 15 mg, sc administered qd for 5 days by anti-Clauberg assay in presence of progesterone; format: functional, organism-based
Method in brief: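 Immature rabbits (six) were primed with estradiol benzoate for 6 days. Each compound (10–15 mg) was then given with progesterone (0.8 mg) in sesame oil, subcutaneously, once daily for 5 days. The read-out was uterine stimulation. NICHD ran the assay.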

[2] = molecular target: T1, Progesterone receptor (Oryctolagus cuniculus) (UniProt P06186); test: Binding affinity to progesterone receptor in rabbit uterine cytosol relative to progesterone; conditions: Uterus
T1 sequence (whole entry): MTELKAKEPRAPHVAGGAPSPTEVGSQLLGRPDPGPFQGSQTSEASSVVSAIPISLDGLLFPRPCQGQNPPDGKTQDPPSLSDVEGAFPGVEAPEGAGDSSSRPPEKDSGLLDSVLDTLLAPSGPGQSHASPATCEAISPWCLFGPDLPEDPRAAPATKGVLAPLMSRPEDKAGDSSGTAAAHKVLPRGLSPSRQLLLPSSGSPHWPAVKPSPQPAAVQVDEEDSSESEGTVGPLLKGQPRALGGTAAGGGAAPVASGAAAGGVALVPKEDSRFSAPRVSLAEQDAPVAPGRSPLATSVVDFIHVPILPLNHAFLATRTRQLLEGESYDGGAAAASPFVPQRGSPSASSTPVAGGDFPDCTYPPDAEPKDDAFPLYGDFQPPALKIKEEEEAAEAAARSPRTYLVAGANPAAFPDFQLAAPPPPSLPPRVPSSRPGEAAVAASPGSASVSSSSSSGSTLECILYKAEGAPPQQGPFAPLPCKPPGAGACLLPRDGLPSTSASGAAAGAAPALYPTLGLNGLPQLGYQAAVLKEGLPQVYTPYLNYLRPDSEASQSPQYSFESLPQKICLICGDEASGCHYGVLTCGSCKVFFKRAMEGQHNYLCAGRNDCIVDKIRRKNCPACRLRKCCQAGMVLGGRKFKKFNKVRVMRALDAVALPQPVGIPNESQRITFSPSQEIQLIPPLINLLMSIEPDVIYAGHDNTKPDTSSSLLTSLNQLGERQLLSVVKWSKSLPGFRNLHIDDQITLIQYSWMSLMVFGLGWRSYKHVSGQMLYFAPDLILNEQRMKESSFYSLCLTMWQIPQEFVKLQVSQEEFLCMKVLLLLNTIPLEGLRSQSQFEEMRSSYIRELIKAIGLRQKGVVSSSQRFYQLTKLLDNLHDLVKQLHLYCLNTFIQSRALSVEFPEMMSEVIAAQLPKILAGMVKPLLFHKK

Oryctolagus cuniculus [3] = species: Oryctolagus cuniculus; test: Progestational activity in immature rabbit assessed as uterine stimulation by Clauberg assay; format: functional
[4] = Solubility of the compound in carbon tetrachloride; format: physicochemical

Row | Compound | Activity (Oryctolagus cuniculus [1]) | Activity [2] | Activity (Oryctolagus cuniculus [3]) | solubility [4]
1 | C#C[C@]1(O)CC[C@H]2[C@@H]3CCC4=CC(=O)CC[C@@H]4[C@H]3CC[C@@]21CCCOC(C)=O | inactive |  |  | 
2 | C#CC1(O)CC[C@H]2[C@@H]3CCC4=CC(=O)CC[C@@H]4[C@H]3CC[C@@]21CC (mixture of isomers) |  | 206% |  | 
3 | C#C[C@]1(O)CC[C@H]2[C@@H]3CCC4=CC(=O)CC[C@@H]4[C@H]3CC[C@@]21CCC=O | inactive | 21% | 5% | 
4 | C#C[C@]1(O)[C@H]2CCC[C@@]13CC[C@H]1[C@@H](CCC4=CC(=O)CC[C@@H]41)[C@@H]3C2 (racemic) | inactive | 1% |  | 
5 | C#C[C@]1(O)CC[C@H]2[C@@H]3CCC4=CC(=O)CC[C@@H]4[C@H]3CC[C@@]21CCCCl | inactive | 1% |  | 
6 | C#C[C@]1(O)CC[C@H]2[C@@H]3CCC4=CC(=O)CC[C@@H]4[C@H]3CC[C@@]21C |  | 126% |  | 
7 | COc1ccc2c(c1)CCC1=C2[C@@H]2C[C@]3(CCC2O)[C@@H](OC(C)=O)CC[C@@H]13 (stereo partly drawn) |  |  |  | Insoluble
8 | C#C[C@]1(O)CC[C@H]2[C@@H]3CCC4=CC(=O)CC[C@@H]4[C@H]3CC[C@@]21CCCO | inactive | 2% |  | 
9 | C#C[C@]1(O)CC[C@H]2[C@@H]3CCC4=CC(=O)CC[C@@H]4[C@H]3[C@H]3CCC[C@]21C3 (racemic) |  | 136% |  | 
10 | C#C[C@]1(O)CC[C@H]2[C@@H]3CCC4=CC(=O)CC[C@@H]4[C@H]3[C@@H](C)C[C@@]21CC (racemic) |  | 151% |  | 
11 | C#C[C@]1(O)CC[C@H]2[C@@H]3CCC4=CC(=O)CC[C@@H]4[C@H]3CC[C@@]21CCCOC(=O)CBr | inactive | 2% |  | 
12 | C#C[C@]1(O)CC[C@H]2[C@@H]3CCC4=CC(=O)CC[C@@H]4[C@H]3[C@@H](C)C[C@@]21C |  | 390% |  | 
